Test results as given in ChEMBL document CHEMBL1122018, “Synthesis and orexigenic activity of some 1-methyl-4-piperidylidene-Substituted pyrrolo[2,1-g][3] benzazepine and dibenzocycloheptene derivatives” (1982).

Legend:
Format in all cases: functional
Felis catus [1] = assay: Average food consumed at the dose of 0.50 mg/kg (po) using 10 cats per dose level at 60 min (control day/ test day); 23/129; details: dose 0.5 mg/kg
Outline: (§1)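 Cats given test compound suspended in 1% methylcellulose, or 1% methylcellulose placebo, by gavage 30 min before a preweighed test meal. Food was offered in surplus for 3 h, and intake was found by reweighing at 30, 60 and 180 min. Ten cats per dose, each dosed no more than once weekly. Test-day intake was compared with the preceding control day by two-tailed paired t test (p < 0.05); values are mean ± SD.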

Felis catus [2] = assay: Average food consumed at the dose of 0.25 mg/kg (po) using 10 cats per dose level at 60 min (control day/ test day); 46/128; outline: as §1
Felis catus [3] = assay: Average food consumed at the dose of 0.031 mg/kg (po) using 10 cats per dose level at 30 min (control day/ test day); 25/67
Felis catus [4] = assay: Average food consumed at the dose of 0.50 mg/kg (po) using 10 cats per dose level at 180 min (control day/ test day); 35/194; details: dose 0.5 mg/kg; outline: as §1
Felis catus [5] = assay: Average food consumed at the dose of 0.031 mg/kg (po) using 10 cats per dose level at 60 min (control day/ test day); 25/105
Felis catus [6] = assay: Average food consumed at the dose of 0.031 mg/kg (po) using 10 cats per dose level at 180 min (control day/ test day); 34/172
Felis catus [7] = assay: Average food consumed at the dose of 0.25 mg/kg (po) using 10 cats per dose level at 30 min (control day/ test day); 37/98; outline: as §1
Felis catus [8] = assay: Average food consumed at the dose of 0.25 mg/kg (po) using 10 cats per dose level at 180 min (control day/ test day); 40/210
Felis catus [9] = assay: Average food consumed at the dose of 0.50 mg/kg (po) using 10 cats per dose level at 30 min (control day/ test day); 24/93; details: dose 0.5 mg/kg; outline: as §1
Felis catus [10] = assay: Average food consumed at the dose of 0.031 mg/kg (po) using 10 cats per dose level at 180 min (control day/ test day); 52/182
Felis catus [11] = assay: Average food consumed at the dose of 0.031 mg/kg (po) using 10 cats per dose level at 60 min (control day/ test day); 9/113
Felis catus [12] = assay: Average food consumed at the dose of 0.031 mg/kg (po) using 10 cats per dose level at 30 min (control day/ test day); 18/88
Felis catus [13] = assay: Average food consumed at the dose of 0.50 mg/kg (po) using 10 cats per dose level at 180 min (control day/ test day); 43/193; details: dose 0.5 mg/kg; outline: as §1
Felis catus [14] = assay: Average food consumed at the dose of 0.50 mg/kg (po) using 10 cats per dose level at 60 min (control day/ test day); 45/142; details: dose 0.5 mg/kg; outline: as §1
Felis catus [15] = assay: Average food consumed at the dose of 0.50 mg/kg (po) using 10 cats per dose level at 30 min (control day/ test day); 33/109; details: dose 0.5 mg/kg; outline: as §1
Felis catus [16] = assay: Average food consumed at the dose of 0.031 mg/kg (po) using 10 cats per dose level at 30 min (control day/ test day); 20/75
Felis catus [17] = assay: Average food consumed at the dose of 0.016 mg/kg (po) using 10 cats per dose level at 30 min (control day/ test day); 25/104
Felis catus [18] = assay: Average food consumed at the dose of 0.25 mg/kg (po) using 10 cats per dose level at 60 min (control day/ test day); 26/127; outline: as §1
Felis catus [19] = assay: Average food consumed at the dose of 0.063 mg/kg (po) using 10 cats per dose level at 60 min (control day/ test day); 32/138
Felis catus [20] = assay: Average food consumed at the dose of 0.25 mg/kg (po) using 10 cats per dose level at 180 min (control day/ test day); 30/170
Felis catus [21] = assay: Average food consumed at the dose of 0.016 mg/kg (po) using 10 cats per dose level at 60 min (control day/ test day); 30/137
Felis catus [22] = assay: Average food consumed at the dose of 0.016 mg/kg (po) using 10 cats per dose level at 180 min (control day/ test day); 39/190
Felis catus [23] = assay: Average food consumed at the dose of 0.25 mg/kg (po) using 10 cats per dose level at 30 min (control day/ test day); 20/89
Felis catus [24] = assay: Average food consumed at the dose of 0.031 mg/kg (po) using 10 cats per dose level at 60 min (control day/ test day); 14/95
Felis catus [25] = assay: Average food consumed at the dose of 0.063 mg/kg (po) using 10 cats per dose level at 30 min (control day/ test day); 33/122
Felis catus [26] = assay: Average food consumed at the dose of 0.50 mg/kg (po) using 10 cats per dose level at 30 min (control day/ test day); 38/105; details: dose 0.5 mg/kg; outline: as §1
Felis catus [27] = assay: Average food consumed at the dose of 0.50 mg/kg (po) using 10 cats per dose level at 60 min (control day/ test day); 42/155; details: dose 0.5 mg/kg; outline: as §1
Felis catus [28] = assay: Average food consumed at the dose of 0.031 mg/kg (po) using 10 cats per dose level at 180 min (control day/ test day); 24/152
Felis catus [29] = assay: Average food consumed at the dose of 0.063 mg/kg (po) using 10 cats per dose level at 180 min (control day/ test day); 26/204
Felis catus [30] = assay: Average food consumed at the dose of 0.50 mg/kg (po) using 10 cats per dose level at 180 min (control day/ test day); 45/221; details: dose 0.5 mg/kg; outline: as §1

SMILES: CN1CCC(=C2c3cc(C(=O)O)ccc3C=Cn3cccc32)CC1.Cl
- Average consumed (Felis catus [1]): 114 g
- Average consumed (Felis catus [2]): 112 g
- Average consumed (Felis catus [3]): 55 g
- Average consumed (Felis catus [4]): 170 g
- Average consumed (Felis catus [5]): 84 g
- Average consumed (Felis catus [6]): 145 g
- Average consumed (Felis catus [7]): 73 g
- Average consumed (Felis catus [8]): 176 g
- Average consumed (Felis catus [9]): 78 g
- Average consumed (Felis catus [10]): 184 g
- Average consumed (Felis catus [11]): 98 g
- Average consumed (Felis catus [12]): 65 g

SMILES: CN1CCC(=C2c3cc(C(=O)O)ccc3CCn3cccc32)CC1.Cl
- Average consumed (Felis catus [13]): 173 g
- Average consumed (Felis catus [14]): 125 g
- Average consumed (Felis catus [15]): 92 g

SMILES: CN1CCC(=C2c3ccccc3CCc3ccc(C(=O)O)cc32)CC1.Cl
- Average consumed (Felis catus [16]): 53 g
- Average consumed (Felis catus [17]): 97 g
- Average consumed (Felis catus [18]): 102 g
- Average consumed (Felis catus [19]): 118 g
- Average consumed (Felis catus [20]): 145 g
- Average consumed (Felis catus [21]): 139 g
- Average consumed (Felis catus [22]): 180 g
- Average consumed (Felis catus [23]): 68 g
- Average consumed (Felis catus [24]): 83 g
- Average consumed (Felis catus [25]): 88 g
- Average consumed (Felis catus [26]): 84 g
- Average consumed (Felis catus [27]): 102 g
- Average consumed (Felis catus [28]): 126 g
- Average consumed (Felis catus [29]): 174 g
- Average consumed (Felis catus [30]): 134 g
